From ChEMBL document CHEMBL4011629, “New Disubstituted Quindoline Derivatives Inhibiting Burkitt's Lymphoma Cell Proliferation by Impeding c-MYC Transcription” (J Med Chem, 2017)
Activity calls are given as the source filed them. The calls are words filed in the database; no cut-off is given here.

What was measured:
Raji = assay: Antitumor activity against human Raji cells xenografted in NOD/SCID nude mouse assessed as reduction in tumor weight at 1 mg/kg, ip administered once in 2 days for 2 weeks relative to control; assay type: functional, organism-based
In short: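 NOD/SCID mice were implanted subcutaneously in the underarm with RAJI cells (5 × 10^6 per 100 μL of RPMI 1640 with 10% serum). Tumours reached […] after 1 week, and mice were then randomised. […] Tumour volume was recorded daily and tumour weight at the end.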

Mus musculus [1] = assay: Toxicity in NOD/SCID nude mouse xenografted with human Raji cells assessed as reduction in body weight at 1 mg/kg, ip administered once in 2 days for 2 weeks measured every day during compound dosing; assay type: organism-based; conditions: in vivo
In short: (§1)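 NOD/SCID mice implanted subcutaneously in the underarm with 5 × 10^6 RAJI cells in 100 μL RPMI 1640 with 10% serum; tumours grown about 1 week, then mice randomized. Body weight recorded daily; organ weights taken at end.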

Mus musculus [2] = assay: Toxicity in NOD/SCID nude mouse xenografted with human Raji cells assessed as reduction in viscera weight at 1 mg/kg, ip administered once in 2 days for 2 weeks measured every day during compound dosing; assay type: organism-based; conditions: in vivo; in short: as §1

COc1cccc2c1C(=O)c1c(O)c3c(c(O)c1C2=O)C[C@@](O)(C(=O)CO)C[C@@H]3O[C@H]1C[C@H](N)[C@H](O)[C@H](C)O1 [DOXORUBICIN]
Activity (Raji): Active | Activity (Mus musculus [1]): Toxic | Activity (Mus musculus [2]): Toxic
